IC50 and ED50 data for 5 compounds are collected here from ChEMBL document CHEMBL1125563, “Selective, centrally acting serotonin 5-HT2 antagonists. 1. 2- and 6-substituted 1-phenyl-3-(4-piperidinyl)-1H-indoles” (J Med Chem, 1992).

For test [1], the target named is T1, Adrenergic receptor alpha-1 (Rattus norvegicus, UniProt P15823+P23944+P43140).
T1 sequence (P15823 whole entry): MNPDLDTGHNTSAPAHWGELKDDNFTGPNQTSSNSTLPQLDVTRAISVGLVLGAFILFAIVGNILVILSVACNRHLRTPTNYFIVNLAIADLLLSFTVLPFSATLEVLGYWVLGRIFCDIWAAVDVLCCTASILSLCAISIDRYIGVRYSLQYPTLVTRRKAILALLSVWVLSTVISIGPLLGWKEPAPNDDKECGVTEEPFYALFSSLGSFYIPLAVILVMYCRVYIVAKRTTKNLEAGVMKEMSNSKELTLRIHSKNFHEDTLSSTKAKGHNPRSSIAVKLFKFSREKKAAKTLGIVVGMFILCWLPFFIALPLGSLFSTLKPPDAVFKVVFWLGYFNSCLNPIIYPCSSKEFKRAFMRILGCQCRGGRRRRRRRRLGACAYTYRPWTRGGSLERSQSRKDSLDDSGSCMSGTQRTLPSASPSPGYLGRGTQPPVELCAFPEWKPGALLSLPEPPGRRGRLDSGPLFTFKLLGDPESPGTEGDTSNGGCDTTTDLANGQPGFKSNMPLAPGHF
T1 sequence (P23944 whole entry): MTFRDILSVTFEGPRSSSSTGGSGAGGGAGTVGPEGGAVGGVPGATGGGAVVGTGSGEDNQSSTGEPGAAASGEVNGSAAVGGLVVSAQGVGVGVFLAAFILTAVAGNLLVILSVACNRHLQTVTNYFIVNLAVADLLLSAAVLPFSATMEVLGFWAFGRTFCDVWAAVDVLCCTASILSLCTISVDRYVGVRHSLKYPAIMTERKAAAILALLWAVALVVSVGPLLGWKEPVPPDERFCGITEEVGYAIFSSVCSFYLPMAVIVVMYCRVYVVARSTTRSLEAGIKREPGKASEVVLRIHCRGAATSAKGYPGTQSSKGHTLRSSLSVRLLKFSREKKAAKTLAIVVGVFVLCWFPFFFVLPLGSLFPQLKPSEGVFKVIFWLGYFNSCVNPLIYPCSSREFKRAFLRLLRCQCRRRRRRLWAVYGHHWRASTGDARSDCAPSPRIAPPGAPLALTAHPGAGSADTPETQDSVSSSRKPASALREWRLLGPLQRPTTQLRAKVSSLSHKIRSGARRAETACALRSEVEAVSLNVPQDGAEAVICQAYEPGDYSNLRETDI
T1 sequence (P43140 whole entry): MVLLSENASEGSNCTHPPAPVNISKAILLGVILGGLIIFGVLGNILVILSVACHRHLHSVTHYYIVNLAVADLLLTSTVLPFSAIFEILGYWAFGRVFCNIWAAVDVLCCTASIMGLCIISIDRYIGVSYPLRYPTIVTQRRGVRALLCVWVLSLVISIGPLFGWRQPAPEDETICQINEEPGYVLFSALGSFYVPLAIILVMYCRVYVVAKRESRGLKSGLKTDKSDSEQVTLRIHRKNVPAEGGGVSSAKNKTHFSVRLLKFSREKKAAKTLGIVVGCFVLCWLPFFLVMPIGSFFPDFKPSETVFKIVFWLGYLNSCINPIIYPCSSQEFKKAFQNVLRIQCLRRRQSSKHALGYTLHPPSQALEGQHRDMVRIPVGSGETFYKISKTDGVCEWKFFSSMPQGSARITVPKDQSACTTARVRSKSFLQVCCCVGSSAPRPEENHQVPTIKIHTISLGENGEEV
The test is described as follows: Displacement of [3H]prazosin from Alpha-1 adrenergic receptor of whole rat brain membranes. The class given is cell membranes, Membrane. Summed up: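 α1 adrenoceptor binding measured as displacement of [3H]prazosin from whole rat brain membranes. Five test-drug concentrations spanning three decades in triplicate, two full curves; IC50 from log concentration-effect curves, logarithmic mean of at least two determinations.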

The species named for test [2] is Mus musculus. The test is described as follows: Compound was evaluated for the inhibition of isolation-induced aggression at a threshold of 180 seconds. Format: functional. Summed up: (§1)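 Isolated male NMRI mice (3 weeks) trained to attack a nonaggressive intruder of the same strain; only mice with attack latency <25 s included. Pretested just before dosing and 2 h after sc test substance; observation maximum 180 s; at least eight mice per dose.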

Test [3] is filed under the species Mus musculus. The test is described as follows: Compound was evaluated for the inhibition of isolation-induced aggression at a threshold of, 90 seconds. Format: functional. Summed up:
as §1

Test [4] relates to Rattus norvegicus. The test is described as follows: Compound was evaluated for the inhibition of quipazine-induced head twitches after 24 hr (administered subcutaneously); 0.0089-0.12. The class given is functional. Particulars: sc.
Test [5] has as its system Rattus norvegicus. The test is described as follows: Compound was evaluated for the inhibition of quipazine-induced head twitches after 24 hr (administered perorally); 0.017-0.18. Format: functional. The settings on record: po.
Test [6] relates to Rattus norvegicus. The test is described as follows: Compound was evaluated for the inhibition of pergolide-induced reactions after 2 hr (administered subcutaneously). Format: functional. Particulars: sc. Summed up:
(§2)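 Male Wistar rats with unilateral 6-OHDA lesions; test drug sc 2 h before pergolide (0.05 µmol/kg sc) to induce contralateral circling. Effect of each dose expressed as percent of mean of control sessions 1 week before and 1 week after, per rat; at least four rats per dose; ED50 by log-probit analysis.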

Test [7] concerns the target Serotonin 2 (5-HT2) receptor (Rattus norvegicus, UniProt P30994+P08909+P14842). The test is described as follows: Displacement of [3H]ketanserin from 5-hydroxytryptamine 2 receptor from rat cortical membranes. Format: cell membranes, Membrane. Summed up:
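[3H]ketanserin displacement from rat cortical membranes (5-HT2). Five concentrations across three decades in triplicate, two full curves; IC50 estimated on a log-concentration scale, given as logarithmic mean of at least two determinations.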

Test [8] concerns Rattus norvegicus. The test is described as follows: Compound was evaluated for the inhibition of quipazine-induced head twitches after 2 hr (administered subcutaneously); 0.0027-0.073. Format: functional. The settings on record: sc.
Test [9] relates to Rattus norvegicus. The test is described as follows: Compound was evaluated for the inhibition of quipazine-induced head twitches after 2 h (administered subcutaneously). Format: functional. The settings on record: sc.
For test [10], the system named is Rattus norvegicus. The test is described as follows: Compound was evaluated for the inhibition of quipazine-induced head twitches after 24 hr (administered subcutaneously). The settings on record: sc. Format: functional.
In test [11] the test system is Rattus norvegicus. The test is described as follows: Compound was evaluated for the inhibition of quipazine-induced head twitches after 2 h (administered subcutaneously); 0.011-0.12. The class given is functional. The settings on record: sc.
In test [12] the test system is Rattus norvegicus. The test is described as follows: Compound was evaluated for the inhibition of quipazine-induced head twitches after 24 hr (administered perorally); 0.12-0.57. The class given is functional. The settings on record: po.
The subject of test [13] is Rattus norvegicus. The test is described as follows: Compound was evaluated for the inhibition of pergolide-induced reactions after 2 hr (administered subcutaneously); 1.8-14.4. Format: functional. The settings on record: sc. Summed up:
as §2

The species entered for test [14] is Mus musculus. The test is described as follows: Compound was evaluated for the inhibition of isolation-induced aggression at a threshold of 180 seconds; 1.1-2.6. Format: functional. Summed up: as §1
Test [15] is filed under the species Mus musculus. The test is described as follows: Compound was evaluated for the inhibition of isolation-induced aggression at a threshold of, 90 seconds; 1.3-2.9. Format: functional. Summed up: as §1
Test [16] relates to Rattus norvegicus. The test is described as follows: Compound was evaluated for the inhibition of quipazine-induced head twitches after 24 hr (administered subcutaneously); 0.014-0.48. The settings on record: sc.
For test [17], the system named is Rattus norvegicus. The test is described as follows: Compound was evaluated for the inhibition of quipazine-induced head twitches after 2 h (administered subcutaneously); 0.064-0.18. The class given is functional. The settings on record: sc.
In test [18] the test system is Rattus norvegicus. The test is described as follows: Compound was evaluated for the inhibition of quipazine-induced head twitches after 24 hr (administered subcutaneously); 0.017-0.16. The class given is functional. Particulars: sc.
The subject of test [19] is Rattus norvegicus. The test is described as follows: Compound was evaluated for the inhibition of quipazine-induced head twitches after 24 hr (administered perorally); 0.026-0.12. Format: functional. The settings on record: po.
For test [20], the species on record is Mus musculus. The test is described as follows: Compound was evaluated for the inhibition of isolation-induced aggression at a threshold of,90 seconds. Format: functional. Summed up:
as §1

Test [21] deals with Rattus norvegicus. The test is described as follows: Compound was evaluated for the inhibition of quipazine-induced head twitches after 2 hr (administered subcutaneously); 0.018-0.096. Format: functional. Particulars: sc.
The test system of test [22] is Rattus norvegicus. The test is described as follows: Compound was evaluated for the inhibition of quipazine-induced head twitches after 24 hr (administered subcutaneously); 0.010-0.12. Format: functional. The settings on record: sc.
The test system of test [23] is Rattus norvegicus. The test is described as follows: Compound was evaluated for the inhibition of quipazine-induced head twitches after 24 h (administered perorally); 0.056-0.22. Particulars: po. Format: functional.

As for `Cc1ccc2c(C3CCN(CCN4CCN(C(C)C)C4=O)CC3)cn(-c3ccccc3)c2c1`, the 50% inhibitory concentration (IC50) is given as 120 nM in test [1] and 2 nM in test [7]. The ED50 in test [2] is over 11 µmol/kg; in test [3] it was over 11 µmol/kg; in test [4], 0.032 µmol/kg; in [5] it was 0.056 µmol/kg; in test [6], over 22 µmol/kg; in test [8], 0.014 µmol/kg.
Turning to `CC(C)c1ccc2c(C3CCN(CCN4CCN(C(C)C)C4=O)CC3)cn(-c3ccc(F)cc3)c2c1`, the IC50 is 730 nM in [1] and 16 nM in [7]. For the same compound, the results for the ED50 in [9] and in [10] were over 0.54 µmol/kg and over 4.3 µmol/kg, respectively.
As to `O=C1NCCN1CCN1CCC(c2cn(-c3ccc(F)cc3)c3ccccc23)CC1`, the IC50 in test [1] is listed as 3 nM; in test [7], 0.72 nM. Further, the ED50 in test [11] is 0.036 µmol/kg; in test [12] it was 0.26 µmol/kg; in test [13], 5.1 µmol/kg; in test [14], 1.7 µmol/kg; in test [15], 1.9 µmol/kg; in test [16] it was 0.082 µmol/kg.
For `CC(C)N1CCN(CCN2CCC(c3cn(-c4ccc(F)cc4)c4cc(Cl)ccc34)CC2)C1=O`, the results for the IC50 in [1] and in test [7] were 70 nM and 1.5 nM, respectively. For the same compound, the ED50 was 2 µmol/kg in test [2]; 2.3 µmol/kg in test [3]; 0.11 µmol/kg in [17]; 0.052 µmol/kg in test [18]; 0.055 µmol/kg in test [19]; over 17 µmol/kg in [6].
Consider `Cc1ccc2c(C3CCN(CCN4CCN(C(C)C)C4=O)CC3)cn(-c3ccc(F)cc3)c2c1`, for which the values for the half-maximal inhibitory concentration (IC50) in test [1] and in test [7] were 85 nM and 1.6 nM, respectively. Further, the ED50 was 7.3 µmol/kg in [2]; 13 µmol/kg in test [20]; 0.042 µmol/kg in test [21]; 0.036 µmol/kg in test [22]; 0.11 µmol/kg in test [23]; over 18 µmol/kg in test [6].
